Most compounds without a hit are left out; they make up all but 2.2% or so of the library.
Exocytosis inh – LAMP-1 surface exposure blockers, TALL-104 cells – cell-based, flow cytometry, MLPCN library, primary screen; TALL-104 LAMP-1 surface exposure; cells stimulated with thapsigargin and PMA; inhibition, % at 10 µM; hit rate 0.66% among 360,000; AID 651702, 2012;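 active = inhibition above about 55%, limit read from the data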
Myeloid diff MLP – induction of myeloid progenitor differentiation, primary screen, cell-based, flow cytometry, MLPCN library. hit rate 1% among 360,000. AID 624256, 2012. calls only at 10 µM. ER-HoxA9 myeloid progenitors, lysozyme-GFP differentiation;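 active = normalized GFP-positive differentiation at or above the plate's own cutoff, the solvent-only control mean plus 3 SD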;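 note: cells exposed to compound for four days before flow analysis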
HNF4A DNA FP – change in binding of human HNF4A to DNA, primary screen, biochemical, fluorescence polarization, FITC-DNA; 1 h; AID 1224865, 2016; hit rate 0.3% among 360,000; activity change, % at 10 µM; Hepatocyte nuclear factor 4-alpha (Homo sapiens), P41235; in the data active = activity change above about 30%, passing the limit was not always enough
Target sequence (P41235 whole entry, looked up): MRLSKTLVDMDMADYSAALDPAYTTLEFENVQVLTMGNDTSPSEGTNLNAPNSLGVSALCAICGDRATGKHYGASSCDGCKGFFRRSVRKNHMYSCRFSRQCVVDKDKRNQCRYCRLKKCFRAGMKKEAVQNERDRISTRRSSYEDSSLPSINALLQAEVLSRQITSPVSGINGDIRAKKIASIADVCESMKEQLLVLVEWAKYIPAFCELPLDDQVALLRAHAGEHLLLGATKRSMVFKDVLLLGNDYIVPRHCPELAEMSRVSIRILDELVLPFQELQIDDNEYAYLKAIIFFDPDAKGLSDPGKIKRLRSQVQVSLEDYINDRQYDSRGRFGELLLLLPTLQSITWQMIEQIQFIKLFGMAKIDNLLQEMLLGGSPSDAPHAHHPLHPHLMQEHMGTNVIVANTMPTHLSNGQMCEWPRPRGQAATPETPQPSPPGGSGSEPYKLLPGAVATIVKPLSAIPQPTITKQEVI
CSN deneddyl inh – inhibitors of CSN-mediated cullin deneddylation, primary screen, biochemical, fluorescence polarization, uHTS | Purified CSN, SCF-Nedd8-OG deneddylation | inhibition, % at 12.5 µM | hit rate 0.38% among 360,000;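 active = pattern-corrected inhibition above about 35%, with an unprinted fluorescence ratio check between 0.5 and 1.5, limit read from the data, passing the limit was not always enough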
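test system = HEK293T-derived human Csn5 enzyme | amount = 0.24 nM Csn5 enzyme, final concentration | medium = Tris/NaCl/DTT buffer, pH 7.5 | schedule = 90 min reaction at room temperature | signal = FP | evaluation = inhibition of Csn5 cleavage, % | compound dosing = single dose of 12.5 µM compound with 0.25% DMSO | probe or stimulus = 10 nM SCFSkp2-Nedd8OG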
Myeloid diff CP1 – inducers of myeloid progenitor differentiation, confirmation, cell-based, GFP/Mac1 flow cytometry, cherry pick 01; shares compounds with Myeloid diff MLP; ER-HoxA9 myeloid progenitors, GFP/Mac1 double-positive flow; calls only; hit rate 2% among 2,300;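 active = share of green or green-and-red cells above 9 and 9% in run 1 or 4 and 3% in run 2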
GFP autofluor – compound fluorescence in myeloid differentiation counter-screen; fluorescence response, % (concentration not given with the values); hit rate 7.4% among 2,300; shares compounds with Myeloid diff MLP; ER-HoxA9 myeloid progenitors, no estrogen, GFP autofluorescence flow cytometry; vehicle wells 0%, positive control 100%;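 active = over 5% cells positive for green fluorescent reporter, or over 2% positive for both it and APC stain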
Each line names hits and unclear results; the compound was inactive in the other large screens (follow-up assays come after a bar, where shown).

COc1ccccc1C(=O)NC(=O)COC(=O)C1(C)CC1(Cl)Cl (centres undefined)	none
N#CCC(=O)Nc1ccc(C(=O)OCC(=O)NCCCc2ccccc2)cc1	none
CN1CCC(=NNC(=O)C(=O)Nc2ccc(F)cc2)CC1	none
CCOc1ccc(S(=O)(=O)Nc2cccc(C(=O)NCCCN3CCCC3=O)c2)cc1	none | Myeloid diff CP1 inactive | GFP autofluor inactive
C/C(=N\Nc1nc2ccccc2s1)c1cccs1	none
O=c1[nH]c2ccccc2nc1/C=C/c1ccccc1	none
N#Cc1ccc(-c2ccc(F)cc2)nc1SCC(=O)Nc1sc2c(c1C#N)CCC2	none | Myeloid diff CP1 inactive | GFP autofluor inactive
CCN(CC(=O)Nc1c(F)cccc1F)C(=O)CC1CCCCC1	none | Myeloid diff CP1 inactive | GFP autofluor inactive
O=C(O)CCCCCN1C(=O)/C(=C\c2ccncc2)SC1=S	Myeloid diff MLP active | Myeloid diff CP1 inactive | GFP autofluor inactive
COc1ccc(NC(=O)/C(C#N)=C\c2ccc(N3CCOCC3)o2)cc1	none
O=[N+]([O-])c1ccc(/C=[N+](\[O-])[C@@H]2CCCC[C@@H]2/[N+]([O-])=C/c2ccc([N+](=O)[O-])o2)o1	Myeloid diff MLP active | Myeloid diff CP1 inactive | GFP autofluor inactive
Cc1ccc(C(=O)c2coc3ccc(O)cc23)cc1	none
Cn1c(=O)c2cc(NC(=O)NCc3ccc(F)cc3)ccc2n1C/C=C/c1ccccc1	Myeloid diff MLP active | Myeloid diff CP1 active | GFP autofluor inactive
Cc1c(Br)c(O)c(Br)c2sc(=O)oc12	none | Myeloid diff CP1 inactive | GFP autofluor inactive
C(=N\C(/N=C/c1ccco1)c1ccco1)/c1ccco1	none
Cc1noc(C)c1COc1ccccc1C(=O)NCCc1ccc(F)cc1	none
Cc1cc(/C=C2/C(=O)N(C)C(=S)N2C)ccc1N1CCCC1	none
CN(c1ccc(C(=O)NCc2ccc3c(c2)OCO3)cc1)S(=O)(=O)c1ccccc1	none | Myeloid diff CP1 inactive | GFP autofluor inactive
COc1ccc2c(c1C)CCC(C)(C#N)C2=O (centres undefined)	none
CC(=O)n1cc(Nc2ccccc2C(=O)O)c2ccccc21	none
CC(=O)n1cc(/C=N/NC(=O)c2ccccc2O)c2ccccc21	none
CC(C)CC1Nc2ncnc(N3CCN(c4ccccc4)CC3)c2N(Cc2ccc(Cl)cc2)C1=O (centres undefined)	none
Cc1ccc(S(=O)(=O)N2C[C@H]3C(=O)C[C@@H](c4ccccc4)N(S(=O)(=O)c4ccc(C)cc4)[C@H]3C[C@H]2c2cccc(C)c2)cc1	Myeloid diff MLP active | Myeloid diff CP1 inactive | GFP autofluor inactive
CCCNC(=O)NC(=O)CSc1nc2ccccc2n1CC(C)C	none | Myeloid diff CP1 inactive | GFP autofluor inactive
CCc1ccc(NC(=O)CSCc2ccc(C(=O)O)cc2)cc1	none | Myeloid diff CP1 inactive | GFP autofluor inactive
CC(C)N(CC(N)=O)C(=O)c1sc2cc(F)ccc2c1Cl	none
Oc1cccc(Nc2nc(O)c(/C=C3\C=Nc4ccccc43)s2)c1	Myeloid diff MLP active | Myeloid diff CP1 inactive | GFP autofluor inactive
Cc1cc(C(=O)CN2C(=O)C(=O)N(Cc3ccco3)C2=O)c(C)n1CCc1ccc(F)cc1	none | Myeloid diff CP1 inactive | GFP autofluor inactive
Cc1ccc[n+](CC(=O)Nc2ccc([N+](=O)[O-])cc2)c1	none
CC(C)(C)NCC(O)COc1c(F)cc(Br)cc1F (centres undefined)	none
COCCCNC(=O)CCCN1C(=O)c2cccnc2Sc2ccccc21	none
C[C@H]1CN([C@@H](C)CO)C(=O)CCCn2nncc2CO[C@H]1CN(C)S(=O)(=O)c1cccc(F)c1	none | Myeloid diff CP1 inactive | GFP autofluor inactive
O=C(NC1CC2CCC1C2)c1ccco1 (centres undefined)	none | Myeloid diff CP1 inactive | GFP autofluor inactive
COc1ccc(-c2nn(-c3ccccc3)cc2C(=O)N2CCN(C(=O)c3ccco3)CC2)cc1	none
O=C(c1ccc([N+](=O)[O-])o1)N1CCN(c2nc3c(Cl)cccc3s2)CC1	none
CCOC(=O)Cn1c2c(c(=N)c3ccccc31)CCC2	Myeloid diff MLP active | Myeloid diff CP1 inactive | GFP autofluor inactive
CCCN1CCC(N(CCc2ccccc2)Cc2ccccc2)CC1	none
O=C(CN1C(=O)NC2(CCCC2)C1=O)Nc1cccc(Cl)c1Cl	none
CC(C)=CCC/C(C)=C/CNC(=O)C[C@H]1C[C@H](C(=O)N2CCCCC2)[C@@]2(C)c3[nH]c4ccc(Cl)cc4c3CCN2C1=O	Myeloid diff MLP active | Myeloid diff CP1 inactive | GFP autofluor inactive
COc1ccc(S(=O)(=O)N2CCCCC2)cc1NC(=O)CCNC(=O)c1ccc(Cl)cc1	none
N#Cc1cc(C#N)c(SCC(=O)N2CC(=O)Nc3ccccc32)nc1N	none | Myeloid diff CP1 inactive | GFP autofluor inactive
Cc1ccc(-c2csc3ncn(CC(=O)NCC(c4ccco4)N4CCCC4)c(=O)c23)cc1 (centres undefined)	none
Cc1ccc([C@@H]2CC=C(C(=O)O)[C@H](c3cccc(F)c3)N2S(=O)(=O)c2ccccc2C)cc1	none
CCNC(=O)N(C)[C@H]1C[C@H]2c3[nH]c4ccccc4c3CCN2C[C@H]1[C@H](C)O	none
CCCn1cc(S(=O)(=O)CC(=O)NC2CCCCC2)c2ccccc21	none (no result: Myeloid diff MLP) | Myeloid diff CP1 inactive | GFP autofluor inactive
C#CCOCCOCCOCCNc1nc(N2CCN(C(=O)[C@H]([C@@H](C)O)n3cc(CCCCN)nn3)CC2)nc(N2CCN(C(=O)[C@H](CCCCN)n3cc(CC(C)O)nn3)CC2)n1 (some centres undefined)	none
COC(=O)c1ccc2nc(C)cc(Nc3ccccc3C)c2c1	none
Cc1ccc(Nc2nc(=O)c3cccnc3s2)c(Br)c1	Myeloid diff MLP active | Myeloid diff CP1 active | GFP autofluor inactive
O=C(Nc1ccc2c3c(cccc13)CC2)c1ccc(Br)o1	none
CN1CCN(c2cc(N3CCN(C(=O)c4ccco4)CC3)c3c4c(onc24)-c2ccccc2C3=O)CC1	none
c1csc(-c2noc(COc3ccc4c(c3)CCCC4)n2)c1	none | Myeloid diff CP1 inactive | GFP autofluor inactive
COCc1ccc(CN2CCCC(C(=O)Nc3ccc(-c4cccc(OC)c4)cc3)C2)o1 (centres undefined)	none
CN(C)/C=C1\C(=O)ON=C1c1ccccc1	none
COc1ccc(-c2cc(-c3cc(OC)ccc3O)[nH]n2)cc1	none | Myeloid diff CP1 inactive | GFP autofluor inactive
